Calls of active or inactive are those of the source.
Columns and labels:
Rattus norvegicus [1] = experiment: Antinociceptive activity in sc dosed Sprague-Dawley rat assessed as thermal-stimulus induced tail flick latency after 2 hrs; format: functional
Rattus norvegicus [2] = experiment: Antinociceptive activity in sc dosed Sprague-Dawley rat assessed as thermal-stimulus induced tail flick latency after 1 hrs; format: functional
Rattus norvegicus [3] = experiment: Antinociceptive activity in sc dosed Sprague-Dawley rat assessed as thermal-stimulus induced tail flick latency after 0.5 hrs; format: functional
[4] = Displacement of [3H]U69593 from kappa opioid receptor in guinea pig brain membrane by liquid scintillation counting; format: cell membranes, Cavia porcellus
[5] = biological target: Kappa-type opioid receptor (Cavia porcellus, UniProt P41144); experiment: Displacement of [3H][Ile5,6]deltorphin 2 from delta opioid receptor in Sprague-Dawley rat brain membrane by liquid scintillation counting; format: cell membranes
Kappa-type opioid receptor, sequence (P41144 whole entry): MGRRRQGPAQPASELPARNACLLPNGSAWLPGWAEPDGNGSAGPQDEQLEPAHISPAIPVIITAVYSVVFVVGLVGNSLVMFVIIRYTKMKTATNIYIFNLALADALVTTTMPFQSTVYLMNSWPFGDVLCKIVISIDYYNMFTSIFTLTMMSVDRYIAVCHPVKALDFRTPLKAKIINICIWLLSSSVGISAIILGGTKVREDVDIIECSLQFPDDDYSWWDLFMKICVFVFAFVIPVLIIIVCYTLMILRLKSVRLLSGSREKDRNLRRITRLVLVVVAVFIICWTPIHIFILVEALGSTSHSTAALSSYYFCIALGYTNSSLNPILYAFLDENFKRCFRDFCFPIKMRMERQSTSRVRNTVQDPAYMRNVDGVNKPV

Rattus norvegicus [6] = experiment: Antinociceptive activity in sc dosed Sprague-Dawley rat assessed as thermal-stimulus induced tail flick latency after 3 hrs; format: functional
Mu-type opioid receptor = Mu-type opioid receptor (Rattus norvegicus, UniProt P33535); experiment: Displacement of [3H]DAMGO from mu opioid receptor in Sprague-Dawley rat brain membrane by liquid scintillation counting; format: cell membranes
Mu-type opioid receptor, sequence (P33535 whole entry): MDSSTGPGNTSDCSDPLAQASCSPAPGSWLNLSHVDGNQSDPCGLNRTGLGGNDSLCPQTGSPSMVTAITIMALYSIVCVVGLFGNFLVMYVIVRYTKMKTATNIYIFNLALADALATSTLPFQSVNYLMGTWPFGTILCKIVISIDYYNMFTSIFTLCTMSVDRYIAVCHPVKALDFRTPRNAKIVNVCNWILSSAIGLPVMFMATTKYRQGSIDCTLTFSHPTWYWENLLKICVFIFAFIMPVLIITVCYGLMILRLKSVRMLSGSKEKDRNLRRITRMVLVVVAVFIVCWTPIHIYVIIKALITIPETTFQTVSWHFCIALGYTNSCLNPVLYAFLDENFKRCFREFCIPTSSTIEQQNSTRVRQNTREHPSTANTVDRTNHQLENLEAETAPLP

Rattus norvegicus [7] = experiment: Antinociceptive activity in sc dosed Sprague-Dawley rat assessed as thermal-stimulus induced tail flick latency relative to morphine; format: functional
Rattus norvegicus [8] = experiment: Antinociceptive activity in Sprague-Dawley rat inflammatory model assessed as paw withdrawal latency at 170 nmol/kg, sc administered post carrageenan challenge; format: functional, organism-based
Procedure, shortened: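 Male Sprague-Dawley rats (250 g), unanesthetized; unilateral inflammation from 100 μL 1% carrageenan into the right hindpaw plantar surface. At 3 h post-carrageenan, compound given sc in 0.9% saline (100 μL); saline controls; 4–7 rats per group. Randall–Selitto paw pressure (blunt wedge piston, 48 g/s, 20 s cutoff) applied to the dorsal paw. Response is % change in withdrawal latency from the 3 h pre-drug value.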

Rattus norvegicus [9] = experiment: Antinociceptive activity in Sprague-Dawley rat inflammatory model assessed as paw withdrawal latency at 183 nmol/kg, sc administered post carrageenan challenge; format: functional, organism-based
Rattus norvegicus [10] = species on record: Rattus norvegicus; settings: Sprague-Dawley, at 426 nmol/kg
Rattus norvegicus [11] = species on record: Rattus norvegicus; settings: Sprague-Dawley, at 426 nmol/kg; remark: listed apart in the source

| Structure (SMILES) | ED50 (Rattus norvegicus [1]) [µmol/kg] | ED50 (Rattus norvegicus [2]) [µmol/kg] | ED50 (Rattus norvegicus [3]) [µmol/kg] | Ki [4] [nM] | Ki [5] [nM] | ED50 (Rattus norvegicus [6]) [µmol/kg] | Ki (Mu-type opioid receptor) [nM] | fold change (FC) (Rattus norvegicus [7]) | Activity (Rattus norvegicus [8]) | Activity (Rattus norvegicus [9]) | inhibition (Rattus norvegicus [10]) | inhibition (Rattus norvegicus [11]) |
| --- | --- | --- | --- | --- | --- | --- | --- | --- | --- | --- | --- | --- |
| CN1CC[C@]23c4c5ccc(O)c4O[C@H]2[C@@H](O)C=C[C@H]3[C@H]1C5 [MORPHINE] | 13.3 | 7.63 | 6.05 | – | – | – | – | – | – | – | – | – |
| CN1CC[C@]23c4c5ccc(O)c4O[C@@]2(C)C(=O)CC[C@@]3(OCCCc2ccccc2)[C@H]1C5 | – | – | – | 0.14 | 0.54 | – | – | – | – | – | – | – |
| CC(C)(C)OC(=O)CN[C@H]1CC[C@@]2(OCCCc3ccccc3)[C@H]3Cc4ccc(O)c5c4[C@@]2(CCN3CC2CC2)[C@H]1O5 | 0.363 | 0.348 | 0.365 | 1.11 | 1.49 | 0.427 | 1.38 | 17 | – | – | – | – |
| Cl.Cl.O=C(O)CN[C@H]1CC[C@@]2(OCCCc3ccccc3)[C@H]3Cc4ccc(O)c5c4[C@@]2(CCN3CC2CC2)[C@H]1O5 | 0.433 | 0.349 | 1.39 | 0.33 | 0.64 | 0.543 | 0.27 | 17 | – | – | – | – |
| CN1CC[C@]23c4c5ccc(O)c4O[C@H]2[C@H](NCC(=O)OC(C)(C)C)CC[C@@]3(OCCCc2ccccc2)[C@H]1C5 | 0.124 | 0.0923 | 0.164 | 0.92 | 2.02 | 0.189 | 1.03 | 66 | – | – | – | – |
| CN1CC[C@]23c4c5ccc(O)c4O[C@H]2[C@@H](NCC(=O)O)CC[C@@]3(OCCCc2ccccc2)[C@H]1C5 | – | – | – | – | – | – | – | – | Active | – | – | – |
| CN1CC[C@]23c4c5ccc(O)c4O[C@H]2[C@@H](NCC(=O)OC(C)(C)C)CC[C@@]3(OCCCc2ccccc2)[C@H]1C5 | 0.084 | 0.0583 | 0.0635 | 1.01 | 1.26 | 0.148 | 1.4 | 104 | – | – | – | – |
| Cl.Cl.O=C(O)CN[C@@H]1CC[C@@]2(OCCCc3ccccc3)[C@H]3Cc4ccc(O)c5c4[C@@]2(CCN3CC2CC2)[C@H]1O5 | 0.147 | 0.183 | 1.56 | 0.35 | 0.65 | – | 0.2 | 41 | – | – | – | – |
| CO[C@@]12CC[C@@H](NCC(=O)O)[C@@H]3Oc4c(O)ccc5c4[C@@]31CCN(C)[C@@H]2C5 | 0.0433 | 0.029 | 0.0508 | – | – | – | – | – | – | Active | – | – |
| CO[C@@]12CC[C@H](NCC(=O)O)[C@@H]3Oc4c(O)ccc5c4[C@@]31CCN(C)[C@@H]2C5 | 0.143 | 0.0585 | 0.137 | – | – | 0.437 | – | – | – | – | – | – |
| C=CC[N+]1(C)CC[C@]23c4c5ccc(O)c4O[C@H]2C(=O)CC[C@@]3(O)[C@H]1C5 (stereo partly drawn) | – | – | – | – | – | – | – | – | – | – | Active | Active |
| CN1CC[C@]23c4c5ccc(O)c4O[C@H]2[C@H](NCC(=O)O)CC[C@@]3(OCCCc2ccccc2)[C@H]1C5 | – | – | – | – | – | – | – | – | Active | – | – | – |
| CC(C)(C)OC(=O)CN[C@@H]1CC[C@@]2(OCCCc3ccccc3)[C@H]3Cc4ccc(O)c5c4[C@@]2(CCN3CC2CC2)[C@H]1O5 | 0.0344 | 0.0268 | 0.0338 | 0.4 | 1.77 | 0.056 | 1.01 | – | – | – | – | – |

— ChEMBL document CHEMBL1671784 (J Med Chem, 2011)
